Measured values reported in ChEMBL document CHEMBL1926559, “Metabolic and electrochemical mechanisms of dimeric naphthoquinones cytotoxicity in breast cancer cells” (Bioorg Med Chem, 2011).
The source made the active and inactive calls. The rule behind the calls is not given here.

What was measured:
MCF7 [1] = experiment: Antiproliferative activity against human MCF7 cells after 4 hrs by MTT assay; format: functional, cell-based
Procedure, shortened: (§1)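 Cells in DMEM with 10% FBS and 1% antibiotics, 37°C, 5% CO2; equal numbers plated in three or more replicates, attached overnight, then exposed to 5, 10, 20 or 50 μM (DMSO vehicle) in complete medium for 4 h. Then 0.5 mg/ml MTT for 1 h, medium replaced with PBS, absorbance at 570 nm minus 690 nm background; compared to DMSO.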

MDA-MB-453 [2] = experiment: Antiproliferative activity against human MDA-MB-453 cells assessed as decrease in ATP level in viable cells at 20 uM after 4 hrs by CellTiter-Glo luminescent assay relative to control; format: functional
Procedure, shortened: (§2)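 10,000 cells per well, treated in sextuplet with DMSO or 5, 10, 20 or 50 μM for 4 h. ATP read by CellTiter-Glo luminescence, normalized to average count of viable trypan-blue-excluding cells per condition, expressed relative to DMSO.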

MCF7 [3] = experiment: Antiproliferative activity against human MCF7 cells assessed as decrease in ATP level in viable cells after 4 hrs by CellTiter-Glo luminescent assay relative to control; format: functional, cell-based; procedure, shortened: as §2
MDA-MB-453 [4] = experiment: Cytotoxicity against DCFDA-treated human MDA-MB-453 cells assessed as increase in ROS production after 30 mins by flow cytometric analysis; format: functional
Procedure, shortened: (§3)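 Cells preloaded with 5μM carboxy-DCFDA for 30 min, then exposed to 20 μM compound or DMSO for 2 h, collected and analysed by flow cytometry (488 nm excitation, 530 nm emission); percentage of fluorescent cells vs DMSO; triplicate samples, two separate experiments.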

MDA-MB-453 [5] = experiment: Growth inhibition of human MDA-MB-453 cells by trypan blue exclusion assay; format: functional, cell-based
Procedure, shortened: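 Viability counted by trypan blue exclusion; cells grown at 1×10⁵ cells/mL, counts done in triplicate, mean ± SD relative to DMSO.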

MCF7 [6] = experiment: Cytotoxicity against DCFDA-treated human MCF7 cells assessed as increase in ROS production […] by flow cytometric analysis; format: functional, cell-based; procedure, shortened: as §3
MDA-MB-453 [7] = experiment: Antiproliferative activity against human MDA-MB-453 cells after 4 hrs by MTT assay; format: functional, cell-based; procedure, shortened: as §1
MCF7 [8] = experiment: Antiproliferative activity against human MCF7 cells assessed as cell survival at 50 uM by trypan blue exclusion assay relative to control; format: functional; conditions: read-out: Survival
Procedure, shortened: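 MCF-7 cells kept in DMEM with 10% fetal bovine serum and 1% antibiotics at 37°C, 5% CO2, grown at 1×10⁵ cells/mL. Cells were exposed to DMSO vehicle or DMSO-dissolved compound. Viability was scored by trypan blue exclusion cell counts, done in triplicate and given as mean ± SD. Survival was expressed relative to the DMSO control.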

MDA-MB-453 [9] = experiment: Antiproliferative activity against human MDA-MB-453 cells assessed as decrease in ATP level in viable cells at >20 uM after 4 hrs by CellTiter-Glo luminescent assay relative to control; format: functional, cell-based; procedure, shortened: as §2
MDA-MB-453 [10] = experiment: Antiproliferative activity against human MDA-MB-453 cells assessed as decrease in ATP level in viable cells at 10 uM after 4 hrs by CellTiter-Glo luminescent assay relative to control; format: functional; procedure, shortened: as §2
MDA-MB-453 [11] = experiment: Cytotoxicity against human MDA-MB-453 cells assessed as decrease in oxygen consumption at 20 uM by Clark-type oxygen electrode analysis; format: functional, cell-based
Procedure, shortened: (§4)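 After 3 h exposure to 20 μM compound or DMSO, cells trypsinized, PBS-washed, pelleted; 5×10⁶ cells in 0.8 mL PBS with 10% FCS placed in a Clark-type oxygen electrode chamber to measure O2 consumption; duplicate experiments.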

MCF7 [12] = experiment: Cytotoxicity against human MCF7 cells assessed as decrease in oxygen consumption at 20 uM by Clark-type oxygen electrode analysis; format: functional, cell-based; procedure, shortened: as §4

| Compound | Activity (MCF7 [1]) | Activity (MDA-MB-453 [2]) [%] | Activity (MCF7 [3]) | Activity (MDA-MB-453 [4]) [%] | IC50 (MDA-MB-453 [5]) [µM] | Activity (MCF7 [6]) | Activity (MDA-MB-453 [7]) | viability at 50 µM (MCF7 [8]) [%] | Activity (MDA-MB-453 [9]) | Activity (MDA-MB-453 [10]) | Activity (MDA-MB-453 [11]) | Activity (MCF7 [12]) |
| --- | --- | --- | --- | --- | --- | --- | --- | --- | --- | --- | --- | --- |
| COc1ccc2c(c1)C(=O)C(C1=C(Cl)C(=O)c3ccccc3C1=O)=C(O)C2=O | inactive | 60 | inactive | 50 | 17 | inactive | Dose-dependent effect | 83 | inactive | 37% | Active | inactive |
| O=C1C(O)=C(C2=C(Cl)C(=O)c3ccccc3C2=O)C(=O)c2ccccc21 | inactive | 60 | inactive | 50 | 15 | inactive | Dose-dependent effect | 80 | inactive | 53% | Active | inactive |
| CC(C)=CCC[C@]1(C)C=Cc2c(ccc3c2C(=O)C(O)=C(C2=C(Cl)C(=O)c4ccccc4C2=O)C3=O)O1 | inactive | 27 | inactive | 50 | 34 | inactive | Dose-dependent effect | 85 | inactive | inactive | Active | inactive |
